{"data": "Measurements gathered from unrelated publications", "target": "Insulin receptor (INSR, Homo sapiens, UniProt P06213)", "note": "Each line is one published result; the experiments were not run side by side."}
{"SMILES": "CS(=O)(=O)NCC[C@H](NC(=O)c1cncc2c1cnn2-c1ccc(F)cc1)c1ccnc(S(C)(=O)=O)c1", "assay": "cell-free assay, competition with immobilised ligand", "setting": "1 µM", "remaining binding [%]": 92}
{"SMILES": "Cc1cnc(Nc2ccc(C(=O)N3CCC(N4CCCC4)CC3)cc2)nc1-c1cc2ccccc2s1", "assay": "binding, competition with immobilised ligand", "setting": "1 µM", "remaining binding [%]": 7.8}
{"SMILES": "C[C@@H]1CCN(c2nccc(-c3cnn4ncccc34)n2)C1", "assay": "binding", "setting": "1 µM", "remaining binding [%]": 72}
{"SMILES": "CNC(=O)[C@@H]1CC[C@@H](n2c(-c3ccc4cnccc4c3)nc3ccc(C(=O)NCc4cccc(C(N)=O)c4)cc32)C1", "assay": "binding, competition with immobilised ligand", "setting": "1 µM", "remaining binding [%]": 92}
{"SMILES": "O=C(NCC1CCOCC1)c1n[nH]cc1NC(=O)c1c(F)cccc1F", "assay": "binding, competition with immobilised ligand", "setting": "1 µM", "remaining binding [%]": 100}
{"SMILES": "CN(CCCC(F)(F)F)c1nccc(-c2cnn3ncccc23)n1", "assay": "binding", "setting": "1 µM", "remaining binding [%]": 78}
{"SMILES": "Cc1cc(-n2nc(Cc3cc(F)cc(C(F)(F)F)c3)nc2C)ccc1C(N)=O", "assay": "cell-free assay, competition with immobilised ligand", "setting": "1 µM", "remaining binding [%]": 99}
{"SMILES": "COc1cnc(Nc2cccc(S(N)(=O)=O)c2)nc1N1CCN(c2ccccc2)C(=O)C1", "assay": "binding, competition with immobilised ligand", "setting": "1 µM", "remaining binding [%]": 96}
{"SMILES": "O=C(c1ccc(Nc2nccc(-c3cc4ccccc4s3)n2)cc1)N1CCC(N2CCCC2)CC1", "assay": "binding, competition with immobilised ligand", "setting": "1 µM", "remaining binding [%]": 66}
{"SMILES": "C[C@@H](c1ccc(-n2cnc3c(N)ncnc32)cc1)N1CCc2nn(C)c(Cc3ccccc3)c2C1=O", "assay": "binding, competition with immobilised ligand", "setting": "0.1 µM", "remaining binding [%]": 100}
{"SMILES": "C[C@@H]1CN(c2ccc3ncc(-c4ccc5[nH]nc(C6CC6)c5c4)n3n2)C[C@H](C)O1", "assay": "binding, competition with immobilised ligand", "setting": "0.5 µM", "remaining binding [%]": 81}
{"SMILES": "CN(C)c1ncc(F)c(-c2cnn3ncccc23)n1", "assay": "binding", "setting": "1 µM", "remaining binding [%]": 81}
{"SMILES": "CCCOc1ccc([C@@H]2[C@@H](C(=O)O)[C@H](c3ccc4c(c3)OCO4)CN2CC(=O)Nc2c(CC)cccc2CC)cc1", "assay": "cell-free assay, competition with immobilised ligand", "setting": "1 µM", "remaining binding [%]": 89}
{"SMILES": "CC1CCCN1c1nccc(-c2cnn3ncccc23)n1 (stereo not shown)", "assay": "binding", "setting": "1 µM", "remaining binding [%]": 86}
{"SMILES": "CCC(=O)N[C@H]1CC[C@@H](C(=O)N(C)c2ccc(-c3nc4ccccc4o3)cc2)C1", "assay": "cell-free assay, competition with immobilised ligand", "setting": "1 µM", "remaining binding [%]": 91}
{"SMILES": "CN(C)c1nccc(-c2cnn3ncccc23)n1", "assay": "binding", "setting": "1 µM", "remaining binding [%]": 79}
{"SMILES": "COc1ccc2c(c1)O[C@@H](c1ccc(OC)c(OC)c1)C[C@H]2NC(=O)C1(c2ccc3c(c2)OC(F)(F)O3)CC1", "assay": "cell-free assay, competition with immobilised ligand", "setting": "1 µM", "remaining binding [%]": 79}
{"SMILES": "COc1ccnn2ncc(-c3ccnc(N(C)C)n3)c12", "assay": "binding", "setting": "1 µM", "remaining binding [%]": 96}
{"SMILES": "CC(=O)N1CCC(c2ccc(C(=O)NC3=NCCN3)cc2C(F)(F)F)CC1", "assay": "cell-free assay, competition with immobilised ligand", "setting": "1 µM", "remaining binding [%]": 100}
{"SMILES": "N[C@@H]1CCN(c2nccc(-c3cnn4ncccc34)n2)C1", "assay": "binding", "setting": "1 µM", "remaining binding [%]": 100}
{"SMILES": "O=C(Nc1cccnn1)N1CCC(=Cc2cccc(Oc3ccc(C(F)(F)F)cn3)c2)CC1", "assay": "cell-free assay, competition with immobilised ligand", "setting": "1 µM", "remaining binding [%]": 100}
{"SMILES": "CCN1CCN(Cc2ccc(C(=O)Nc3ccc(C)c(Oc4ccc5c(c4)CC(=O)N5)c3)cc2C(F)(F)F)CC1", "assay": "binding, competition with immobilised ligand", "setting": "1 µM", "remaining binding [%]": 77}
{"SMILES": "Cn1nc(C(F)(F)F)cc1-c1cnc(N2CCc3cc(S(=O)(=O)Nc4c(F)cc(Cl)cc4F)cc(N4CCCC4=O)c32)nc1", "assay": "cell-free assay, competition with immobilised ligand", "setting": "1 µM", "remaining binding [%]": 89}
{"SMILES": "N#Cc1ccccc1CSc1nnc2c(n1)[nH]c1ccccc12", "assay": "binding, competition with immobilised ligand", "setting": "10 µM", "remaining binding [%]": 88}
{"SMILES": "O=C(NCCCN1CCOCC1)c1ccc(Nc2nccc(-c3cc4ccccc4s3)n2)cc1", "assay": "binding, competition with immobilised ligand", "setting": "1 µM", "remaining binding [%]": 95}
